A selection: hits, their analogues and other compounds. The true share with any hit is near 3.9%.
TAAR1 antag – antagonists of human TAAR1. Q96RJ0. CHO RD-HGA16 TAAR1, Fluo-8 calcium fluorescence, antagonist. inhibition, % at 3 µM. actives 1.5% (n = 360,000). AID 624466;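 active = inhibition above a per-plate cutoff, the mean inhibition of test compounds on that plate plus 3 SD, cut at about 49% in these data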;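 note: 0% = DMSO plus EC80 beta-PEA response and 100% = DMSO alone without agonist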
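Material: RD-HGA16 CHO cells with stable hTAAR1 and Gα16; Dosing: single nominal final test compound concentration of 3 µM; Schedule: seeding 17-24 h prior, 75-min 37 °C, 30-min RT dye loading; Detection: kinetic Fluo-8 calcium fluorescence measurement; Measure: % inhibition from peak post-agonist over basal fluorescence ratio; Benchmarks: vehicle and agonist controls.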
HTR2A ag – activates the mouse 5-HT2A serotonin receptor; CHO-K1 mHTR2A beta-arrestin complementation, luminescence; percent of 30 µM serotonin response; activation, % at 7.6 µM; AID 624169; actives 0.66% (n = 360,000);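 active = activation above a run cutoff, the mean activation of all tested compounds plus 3 SD, cut at about 14% in these data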;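 note: 0% = plate median of compound wells and 100% = 30 µM serotonin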
CHRM1 agonist – agonists of human M1 muscarinic receptor; P11229; CHO-K1 hM1, Fluo-8 calcium fluorescence, agonist mode; 0% DMSO, 100% acetylcholine EC100; activation, % at 3 µM; actives 0.33% (n = 360,000); AID 588814;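 active = activation above the run's mean compound activation plus 3 SD, cut at about 16% in these data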;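 note: peak over basal fluorescence ratio within a 140 s kinetic read after compound addition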
Target sequence (P11229 whole entry, looked up): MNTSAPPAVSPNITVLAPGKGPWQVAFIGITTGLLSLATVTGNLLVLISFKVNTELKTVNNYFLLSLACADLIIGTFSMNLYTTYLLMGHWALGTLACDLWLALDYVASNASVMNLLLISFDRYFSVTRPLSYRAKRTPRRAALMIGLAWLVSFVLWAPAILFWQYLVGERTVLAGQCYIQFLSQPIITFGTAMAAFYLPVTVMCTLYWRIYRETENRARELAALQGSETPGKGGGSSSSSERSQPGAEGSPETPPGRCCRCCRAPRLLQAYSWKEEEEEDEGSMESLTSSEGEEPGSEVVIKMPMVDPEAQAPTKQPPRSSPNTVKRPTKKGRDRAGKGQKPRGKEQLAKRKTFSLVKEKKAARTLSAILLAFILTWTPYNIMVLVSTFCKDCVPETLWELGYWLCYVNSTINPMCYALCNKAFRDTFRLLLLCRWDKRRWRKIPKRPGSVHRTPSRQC
CHRM1 antagonist – human CHRM1 antagonism | CHO-K1 hM1, Fluo-8 calcium fluorescence, ACh EC80 antagonist | inhibition, % at 3 µM | P11229 | actives 1.3% (n = 360,000);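 active = percent inhibition above its own plate's cutoff, namely the mean of that plate's compound wells plus 3 SD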;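 note: peak over basal fluorescence ratio during 140 s after agonist addition; 0% = ACh EC80 plus DMSO and 100% = DMSO alone without agonist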
M1 PAM – potentiates human M1 receptor response to acetylcholine; actives 0.088% (n = 360,000); activation, % at 3 µM; CHO-K1 hM1, Fluo-8 calcium fluorescence, ACh EC20; 0% = ACh EC20, 100% = maximal ACh; P11229; AID 588819; in the data active = activation above about 19%, passing the limit was not always enough
TAAR1 agonist – human TAAR1 agonism; Q96RJ0; CHO RD-HGA16 TAAR1, Fluo-8 calcium fluorescence; vehicle wells 0%, saturating PEA agonist 100%; activation, % at 3 µM; actives 0.99% (n = 360,000); AID 624467;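 active = activation above the mean activation of all test compounds in the run plus 3 SD, cut at about 38% in these data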
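System: CHO-derived RD-HGA16 cells with stable Gα16 and human TAAR1 / Times: 17-24 h plating, Fluo-8 75 min 37 °C, 30 min RT / Technique: calcium-sensitive Fluo-8 signal, excitation 470-495, emission 515-575 nm / Measure: % activation relative to PEA EC100 response / Benchmarks: DMSO and PEA EC100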
MOR ag counter – OPRM1 agonism in mouse HTR2A counterscreen; shares compounds with HTR2A ag; U2OS OPRM1 beta-arrestin PathHunter, luminescence; DMSO 0%, DAMGO 9.3 µM 100%; activation, % at 9.3 µM; actives 5.3% (n = 2,300); AID 624380;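 active = mean activation above the mean of DMSO-only wells plus 3 SD, cut at about 0.5% in these data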
m5-HT2A ag conf – mouse HTR2A agonism confirmed; shares compounds with HTR2A ag; CHO-K1 PathHunter beta-arrestin recruitment, luminescence; DMSO 0%, 30 µM serotonin 100%; activation, % at 7.6 µM; actives 19% (n = 2,300);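 active = mean activation across triplicates above the hit threshold derived in the original primary screen, cut at about 15% in these data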
Starred values were filed as active, the others as inactive; . = not tested or not shown.

SMILES	TAAR1 antag	HTR2A ag	CHRM1 agonist	CHRM1 antagonist	M1 PAM	TAAR1 agonist	MOR ag counter	m5-HT2A ag conf
COc1ccc(C(=O)NC(=S)NNC(=O)c2ccco2)cc1	-8	5	-2	3	3	7	.	.
CC(C)C(=O)Nc1cccc(COc2cccc(CN(Cc3ccccc3)C(=O)OC(C)(C)C)c2)c1	35	-2	6	6	5	1	.	.
O=C(c1[nH]c(C(F)(F)F)nc1-c1ccccc1)N1CCN(c2cccc(C(F)(F)F)n2)CC1	-14	14*	-6	-6	-4	10	0	4
Oc1[nH]c2ccccc2c1N=Nc1ccc(F)cc1	8	2	-9	2	4	15	.	.
CN(C)C(CNC(=O)c1ccc(S(=O)(=O)Nc2ccccc2F)cc1)c1ccco1 (stereo unspecified)	-13	-3	-9	7	-6	-2	.	.
Cc1ccc(NC(=O)CN2C(=O)c3ccccc3S2(=O)=O)c(C)c1	-7	18*	-2	8	-6	-1	0	-2
C[C@H](NC(=O)c1[nH]cnc1C(=O)Nc1ccc(CNC(=O)OC(C)(C)C)cc1)C(=O)OC(C)(C)C	45	19*	0	18	-12	15	0	2
CCc1nc2c(OCc3ccccc3)cccn2c1N(C)C(=O)c1ccc2c(c1)OCO2	-3	14*	-1	-11	11	-1	0	-6
O=C(CNC(=O)c1ccccc1F)OCCCOC(=O)CNC(=O)c1ccccc1F	16	15*	-3	2	-1	1	0	2
Cc1ccc2nccc(C(=O)N3CCCC(Nc4ccc(F)cc4)C3)c2c1 (stereo unspecified)	-6	18*	-3	-5	8	3	-1	-2
NC(=O)c1ccccc1NC(=O)COC(=O)CSCc1cccc(Cl)c1	27	6	-1	2	1	9	.	.
Cc1nc(C(F)(F)F)ccc1C(=O)N1CCCC(C)(C(=O)O)C1 (stereo unspecified)	7	1	-2	-10	4	0	.	.
CC(=O)OC(C(=O)Nc1nccs1)c1ccccc1 (stereo unspecified)	7	16*	-6	-15	12	4	-1	-2
Cc1cc(C(O)c2ncc(-c3ccc(Oc4ccccc4)cc3)[nH]2)ccc1F (stereo unspecified)	20	21*	-3	-2	-4	-1	0	-6
CC(C)(C)n1nnnc1C(c1cc2ccccc2o1)N(CCC#N)Cc1ccccc1 (stereo unspecified)	-11	42*	.	.	.	0	-1	-6
O=C(c1ccc(C(F)(F)F)cc1)C1CCCN(C(=O)CN2C(=O)CSC2=O)C1 (stereo unspecified)	-3	-4	-4	-11	11	0	.	.
COc1ccc(N2CCN(C(=O)COC(=O)c3ccco3)CC2)cc1	0	15*	0	-7	18	1	0	-1
COC(=O)[C@]12C[C@H](CC(=O)NCCCN3CCCC3=O)C(=O)N(Cc3ccc4c(c3)OCO4)C1=C[C@H](C(C)(C)C)O[C@@H]2C	6	.	.	.	.	0	.	.
CCCCOc1ccc(C(=O)NCC(=O)NC2CCN(Cc3ccccc3)CC2)cc1	-28	-9	-4	-5	3	0	.	.
CN(C)S(=O)(=O)NC(=O)C1=C(N2CCCC2)COC1=O	16	23*	-7	-7	5	0	-1	-4
C[C@@H]1CN([C@@H](C)CO)C(=O)CCCn2nncc2CO[C@H]1CN(C)S(=O)(=O)c1cccs1	3	-4	-6	-9	3	2	.	.
NC1=NC[C@H](Cc2ccc(O)cc2)N1CCc1cc(C(F)(F)F)cc(C(F)(F)F)c1	-11	0	-12	-3	9	2	.	.
Cc1cccc(OCC(O)CN2CCN(c3ccccn3)CC2)c1C (stereo unspecified)	-10	19*	-3	-2	4	0	-1	40*
CC(C)C[C@@H](CN1CCC[C@H]1CN1C(=O)C(=O)NC[C@@H]1Cc1ccccc1)N1C[C@H](Cc2ccc(O)cc2)N(CC2CCCCC2)C(=O)C1=O	-17	15*	.	.	.	1	0	-3
Cc1ccc(-c2nc3ccc(C)cn3c2Cc2ccccn2)cc1	-22	3	.	.	.	9	.	.
SMILES	TAAR1 antag	HTR2A ag	CHRM1 agonist	CHRM1 antagonist	M1 PAM	TAAR1 agonist	MOR ag counter	m5-HT2A ag conf
O=S(=O)(NCc1cccs1)c1ccc(Br)cc1	17	-2	-4	22	-10	0	.	.
O=C(NC1(C(F)(F)F)NC(=O)N(c2ccc(F)cc2)C1=O)c1cccs1 (stereo unspecified)	13	18*	-8	-5	-2	1	0	-4
COc1ccc(NC(=O)CN(C)CC(=O)NCC(=O)Nc2ccc(F)cc2)cc1	0	16*	-1	-1	1	3	-1	-3
CCOC(=O)CSc1nc2sc3c(c2c(=O)n1CC)CC(C)(C)OC3	18	23*	-7	-9	3	5	0	-1
FC(F)(F)c1ccc2c(c1)nc1n2CCCC1	22	-4	-6	0	-2	4	.	.
COc1cccc(Nc2ncnc3ccc(Br)cc23)c1	-40	-2	-6	0	-4	1	.	.
O=C(/C=C/c1ccco1)N1CCC(Cc2ccccc2)CC1	-27	-4	-1	-10	16	3	.	.
O=C(NCCc1ccncc1)Nc1ccc(Cl)cc1	-20	2	-3	-4	2	11	.	.
COc1cccc(/C=N/NC(=O)c2cccc(N3CCCC3=O)c2)c1	1	15*	-3	-10	6	1	0	-3
CCNC(=O)c1cc2c(c(-c3cccc(-c4cccc(C(=O)N(C)C)c4)c3)n1)[C@H](CCO)N(S(=O)C(C)(C)C)C2 (stereo partly specified)	-5	4	-10	-5	5	2	.	.
CCOc1ccc(NC(=O)N2CCC(NC(=O)C(Cc3ccccc3OC)NC(C)=O)CC2)cc1 (stereo unspecified)	19	9	-2	-10	10	-3	.	.
O=Cc1ccc(OCC(=O)N2CCc3ccccc32)c(Br)c1	-3	-5	-2	-5	5	0	.	.
Cc1ccc(N(Cc2ccccc2)C(=O)c2ccc(C)c(S(=O)(=O)N3CCOCC3)c2)cc1	23	15*	-4	2	4	1	0	2

Screening data: PubChem, The Scripps Research Institute Molecular Screening Center
